This is a sample that favours compounds with a hit; in the whole collection about 4.3% have one here.
CHO parental Ca – signal in parental CHO cells, OX1R antagonist counter-screen | hit rate 0.63% among 330,000 | parental CHO-K1, ATP-induced calcium, Fluo-8 fluorescence | AID 463079 | inhibition, % at 5.6 µM;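 active means inhibition above that plate's mean sample inhibition plus 3 SD, cut at about 26% in these data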;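 further: 0% = ATP-challenged DMSO wells and 100% = DMSO wells without ATP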
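Measured by: calcium-sensitive Fluo-8 fluorescence / Test system: CHO parental line / Controls: ATP-challenged DMSO wells low, unchallenged DMSO wells high / Measure: % inhibition / Compound: single nominal dose of 5.6 µM per compound / Replicates: single well per compound, no replicates / Reagent: ATP as calcium-mobilizing challenge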
GalR3 antag – blocks the human galanin receptor 3; inhibition, % at 3 µM; O60755; hit rate 0.44% among 360,000; HEK293 GalR3-CNG cAMP membrane potential fluorescence; galR3 body fused to GalR1 C-terminus;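 active means inhibition above the screen-wide average plus 3 SD, cut at about 13% in these data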;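 further: forskolin and galanin both at EC90 stimulate the cells; cAMP rise reported by CNG channel membrane potential dye signal; 0% = forskolin plus galanin with DMSO and 100% = forskolin alone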
Target sequence (O60755 1-299 limits assumed): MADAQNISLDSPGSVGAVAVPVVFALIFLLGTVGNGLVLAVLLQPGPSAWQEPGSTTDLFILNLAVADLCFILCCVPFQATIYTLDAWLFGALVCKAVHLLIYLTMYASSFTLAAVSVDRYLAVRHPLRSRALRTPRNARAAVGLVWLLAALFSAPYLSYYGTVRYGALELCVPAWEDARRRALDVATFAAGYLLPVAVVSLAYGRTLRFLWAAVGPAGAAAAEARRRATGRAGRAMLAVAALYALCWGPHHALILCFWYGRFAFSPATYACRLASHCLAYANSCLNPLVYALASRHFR
OX1R antag-1 – OX1R (human) antagonism. O43613. hit rate 1.8% among 330,000. inhibition, % at 6.6 µM. OX1R-expressing cells, FRET antagonist read-out; in the data active means inhibition mostly above about 38%, no sharp cut-off; inactive means mostly below about 40%;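 further: 0% = agonist challenge alone and 100% = reference antagonist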
TAAR1 agonist – human TAAR1 agonism. activation, % at 3 µM. hit rate 0.99% among 360,000. AID 624467. CHO RD-HGA16 TAAR1, Fluo-8 calcium fluorescence; vehicle wells 0%, saturating PEA agonist 100%. Q96RJ0;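 active means activation above the mean activation of all test compounds in the run plus 3 SD, cut at about 38% in these data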
Target sequence (Q96RJ0 whole entry, looked up): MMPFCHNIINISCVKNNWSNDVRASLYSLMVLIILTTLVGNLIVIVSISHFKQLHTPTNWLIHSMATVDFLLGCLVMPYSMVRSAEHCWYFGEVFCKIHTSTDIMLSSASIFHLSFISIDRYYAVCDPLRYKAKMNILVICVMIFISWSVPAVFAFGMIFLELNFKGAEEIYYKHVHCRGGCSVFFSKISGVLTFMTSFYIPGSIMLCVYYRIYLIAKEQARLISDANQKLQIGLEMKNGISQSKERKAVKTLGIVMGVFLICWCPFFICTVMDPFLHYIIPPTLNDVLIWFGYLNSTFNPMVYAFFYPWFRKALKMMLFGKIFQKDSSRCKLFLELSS
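Test system: RD-HGA16 (CHO) cells co-expressing Gα16 and hTAAR1 | Doses: Single dose, 3 µM | Schedule: 17-24 h seeding, 75 min 37 °C dye, 30 min RT | Evaluation: % activation from peak over basal fluorescence ratio, DMSO-to-PEA scaled | Technique: Kinetic Fluo-8 calcium fluorescence | Benchmarks: Low control DMSO, high control PEA (EC100)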
OX1R antag-2 – blocks the human orexin 1 receptor | CHO/OX1R cells, Fluo-8 calcium fluorescence, orexin A | O43613 | inhibition, % at 5 µM | hit rate 0.43% among 330,000 | AID 434989;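 active means inhibition above its plate's threshold, mean inhibition of all tested compounds on the plate plus 3 SD, cut at about 37% in these data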;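 further: 0% = orexin A challenge wells and 100% = SB-334867-A antagonist wells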
TAAR1 antag – human TAAR1 antagonism. CHO RD-HGA16 TAAR1, Fluo-8 calcium fluorescence, antagonist. inhibition, % at 3 µM. hit rate 1.5% among 360,000. AID 624466;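 active means inhibition above a per-plate cutoff, the mean inhibition of test compounds on that plate plus 3 SD, cut at about 49% in these data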;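 further: 0% = DMSO plus EC80 beta-PEA response and 100% = DMSO alone without agonist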
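System: RD-HGA16 CHO cells with stable hTAAR1 and Gα16 | Probe or stimulus: EC80 β-phenethylamine stimulus | Dosing: 3 µM, single point | Times: Dye loading 75 min at 37 °C, then 30 min room temperature | Measured by: Fluo-8 calcium-sensitive fluorescence | Read-out basis: % inhibition of agonist calcium response | Replicates: n of 1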
OX1R Fluo8 conf – OX1R (human) antagonism, confirmed; AID 492963; CHO/OX1R cells, orexin A calcium Fluo-8 fluorescence; inhibition, % at 5 µM; shares compounds with OX1R antag-2; hit rate 38% among 1,100; in the data active means inhibition above about 29%;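 further: 0% = agonist challenge alone and 100% = reference antagonist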
CHO Ca triplic – counter-screen for OX1R antagonists: effect in parental CHO cells; shares compounds with OX1R antag-2; inhibition, % at 5.6 µM; parental CHO-K1, ATP-induced calcium, Fluo-8 fluorescence; hit rate 9.3% among 1,100;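 active means inhibition above a per-plate limit, the mean inhibition of that plate's test compounds plus 3 SD, cut at about 25% in these data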;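 further: 0% = ATP challenge with DMSO and 100% = DMSO without ATP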
Starred values were filed as active, the others as inactive; / = no result given.

SMILES	CHO parental Ca	GalR3 antag	OX1R antag-1	TAAR1 agonist	OX1R antag-2	TAAR1 antag	OX1R Fluo8 conf	CHO Ca triplic
O=C(NC1CCCCC1)c1ccc2c(c1)S(=O)(=O)c1ccccc1C2=O	-26	-1	59	10	-26	23	/	/
COc1ccc(-c2cc(-c3ccc(OC)c(OC)c3)n[nH]2)c(O)c1	19	-2	40	7	35	11	4	-11
Cc1cc(C)n(-c2nc(-c3cccc(Cl)c3)cs2)n1	-26	-1	47	23	41*	-5	6	-17
COc1ccc(NC(=O)c2ccc(NC(=O)COC(=O)c3cnc(C)cn3)cc2)cc1	2	-3	11	0	31	4	4	12
Cc1ccccc1Nc1ncccc1C(=O)N1CCOCC1	-2	-2	10	14	3	1	/	/
C=CCn1c(SCC(=O)Nc2sccc2C(N)=O)nc2ccc(Cl)cc2c1=O	9	-7	46	17	53*	29	16	8
CCCN1CCCCC(NC(=O)c2cccs2)C1=O (stereo not drawn)	/	-5	/	0	/	7	/	/
O=C(Cc1ccccc1)n1nc(-c2ccco2)nc1SCc1ccccc1	-4	-5	8	4	40*	2	5	-1
O=[N+]([O-])c1cccc(C=NNC(=S)NC23CC4CC(CC(C4)C2)C3)c1	/	-6	/	0	/	-9	/	/
CC(C)(C)S(=O)N1Cc2cc(=O)n(Cc3ccccc3)c(CCO)c2[C@@H]1CCO (stereo partly drawn)	/	2	/	7	/	-18	/	/
O=S(=O)(Nc1ccc(S(=O)(=O)Nc2ccccc2)cc1)c1ccccc1	11	-5	5	28	36	4	8	-1
Nc1[nH]c(C(=O)c2ccccc2)c(-c2ccc3ccccc3c2)c1C(=O)NC1CC1	/	-6	/	11	/	28	/	/
NS(=O)(=O)c1ccc(CNC(=O)C(Cc2ccccc2)NS(=O)(=O)c2ccccc2F)cc1 (stereo not drawn)	-1	-8	-12	0	26	-1	-1	-6
COC(=O)C1=C(C)N(C)C(=NCC2CC2)NC1CCc1ccccc1 (stereo not drawn)	/	-8	/	2	/	-14	/	/
CN(Cc1ccccc1)S(=O)(=O)c1ccc2c(c1)n(C)c(=O)c(=O)n2C	4	-4	19	2	32	-25	1	20
O=C(OCc1nnc(-c2ccccc2)o1)C1CC(=O)N(CCc2ccccc2)C1 (stereo not drawn)	-12	-9	-1	8	-16	-11	/	/
COCCNC(=S)N(C)[C@H]1C[C@H]2c3cc(N4CCN(C)CC4)ccc3CCN2C(=O)[C@H]1[C@H](C)O	/	-2	/	1	/	8	/	/
C=CCC(COCc1ccccc1)NS(=O)(=O)c1ccccc1Br (stereo not drawn)	-11	-4	49	8	34	23	8	-7
COC(=O)[C@H](Cc1c[nH]c2ccccc12)NC(=O)CCCc1c[nH]c2ccccc12	23	-12	40	18	47	45	64*	15
O=C(CSc1nc2ccccc2o1)NCC1CCCO1 (stereo not drawn)	-6	3	14	0	-15	-28	/	/
COc1ccc2cc(-c3cc(C(=O)O)c4ccccc4n3)ccc2c1	-11	-4	43	6	-10	2	/	/
CCc1nnc(SCC(=O)Nc2ccc(NC(C)=O)cc2)n1-n1cccc1	-17	-2	16	1	-8	-47	/	/
COc1cc(/C=C(/C#N)c2ccccc2)ccc1Oc1ccc([N+](=O)[O-])cn1	-5	-3	17	7	-8	19	/	/
Cc1ccc(OCC(=O)OCC(=O)NC2CC2)cc1C	14	0	6	22	-26	3	/	/
Cc1cccc(C)c1NC(=O)C1c2ccccc2OCC(=O)N1Cc1ccccc1 (stereo not drawn)	/	-7	/	3	/	-18	/	/
SMILES	CHO parental Ca	GalR3 antag	OX1R antag-1	TAAR1 agonist	OX1R antag-2	TAAR1 antag	OX1R Fluo8 conf	CHO Ca triplic
COC(=O)c1c(C)oc2ccc(N(C(=O)c3ccncc3)S(=O)(=O)c3ccc(C)cc3)cc12	17	/	32	/	39*	/	12	13
O=C(Nc1ccc(OC(F)(F)F)cc1)N1CCN(c2ccnc3cc(Cl)ccc23)CC1	-2	-4	16	-1	24	-22	19	35*
COc1ccc(NS(=O)(=O)c2ccc(NC(=S)NC(=O)C(C)C)cc2)cc1	18	-4	31	77*	31	20	32*	13
COc1ccc(CCNC(=O)COC(=O)C2CC2C)cc1OC (stereo not drawn)	-7	-2	-4	10	3	11	/	/
COc1cc(/C=C/C(=O)OCC(=O)NCC(=O)Nc2cccc(C)c2C)ccc1OC(F)F	-12	-4	4	2	-7	9	/	/
O=C(Nc1ccccc1)Nc1nc(-c2ccccc2)cs1	6	-1	4	6	21	16	/	/
CCOc1ccccc1N1CCN(C(=O)c2ccc(S(=O)(=O)Nc3ccccc3)cc2)CC1	3	2	6	14	45*	-16	41*	-7
CCOc1ccccc1-c1ccc(C(=O)NCc2ccc(Cl)cc2)o1	/	-7	/	2	/	35	/	/
CCOC(=O)c1sc(N2C(=O)C(O)=C(C(=O)c3ccco3)C2c2cccc([N+](=O)[O-])c2)nc1C (stereo not drawn)	2	4	24	0	-16	-33	/	/
COc1ccc2c(COC(=O)c3cccc(S(=O)(=O)NCC(C)C)c3)cc(=O)oc2c1	15	-6	34	10	46*	65*	42*	5
N#Cc1cc(C(=O)c2cc(Br)ccc2O)cn(Cc2ccccc2)c1=O	23	-4	9	9	24	12	2	10
CCCC(=O)Nc1ccc(Sc2ccc([N+](=O)[O-])cc2)cc1	25	-3	49	2	38	35	9	10
Cc1cccc(N2CCN(C(=O)c3ccc(CS(=O)Cc4cccc(Cl)c4)o3)CC2)c1C (stereo not drawn)	21	0	12	2	31	32	7	-7
CN1CCC(=O)N([C@H](CN=[N+]=[N-])Cc2ccccc2)CC1	-4	-1	13	1	-11	-13	/	/
O=C(Nc1cccc(-c2csc(Nc3ccc(Cl)cc3)n2)c1)c1cc([N+](=O)[O-])cc(C(F)(F)F)c1	-5	-3	10	10	2	28	/	/
CSCC(=O)N1CCCC(CNC(=O)c2ccccc2Cl)C1 (stereo not drawn)	-2	0	9	1	22	-7	7	-14
C=CCC[C@@H](Cc1ccc(F)cc1)C(=O)OC[C@@H]1CCCN1C(=O)[C@H](CC=C)CC(=O)N[C@H](CO)Cc1ccccc1	-6	-3	24	8	65*	11	14	-14

Assay outcomes deposited in PubChem by The Scripps Research Institute Molecular Screening Center.
